Kir21 block – inhibitors of mouse Kir2.1 inward-rectifier potassium channel | HEK293-Kir2.1, FluxOR thallium flux fluorescence; active compounds read low | hit rate 0.85% among 310,000 | AID 1672, 2009 | B-score at 10 µM | Inward rectifier potassium channel 2 (Mus musculus), P35561;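 active = fluorescence ratio B-score at or below minus 3 SD of library scores, with starting-brightness B-score within 2 SD, cut at about -4.2 in these data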;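 note: channel flux triggered by added potassium and thallium sulfate stimulus; B-score of peak minus minimum fluorescence over baseline after thallium stimulus; more negative B-score means stronger Kir2.1 block with less thallium influx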
SR-BI DiI inh – inhibitors of SR-BI mediated HDL lipid uptake, primary screen, ldlA[mSR-BI] cells, fluorescence, single point; Scavenger receptor class B member 1 (Mus musculus), Q61009; ldlA[mSR-BI] CHO cells, DiI-HDL uptake fluorescence, 3 h; inhibition, % at 12.5 µM; hit rate 0.96% among 320,000; AID 488896, 2010;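 active = mean replicate inhibition of at least 70% and a set share of replicates each scoring 70 or more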
DNA FID counter – compounds displacing fluorescent DNA intercalator, primary screen, artefact control for HCV NS3 helicase inhibitor project, biochemical, FID fluorescence; inhibition, % at 7.9 µM; AID 1845, 2009; DNA fluorescent intercalator displacement; hit rate 0.17% among 290,000; in the data active = inhibition above about 37%;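 note: higher means more ethidium bromide displaced from hairpin DNA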
SR-BI uptake up – activators of SR-BI mediated DiI-HDL uptake, primary screen, ldlA[mSR-BI] CHO cells, DiI fluorescence; 3 h; 100 = double the neutral-control signal; activation, % at 12.5 µM; hit rate 0.096% among 320,000; AID 504775, 2011;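 active = mean replicate activation of at least 60% and every replicate at or above 60%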
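Assay system: LDL receptor-deficient CHO ldlA cells overexpressing murine SR-BI / Medium: BSA-supplemented, HEPES-buffered Ham's F12, pH 7.4 / Probe or stimulus: DiI-labelled HDL at 10 µg/mL final / Timing: compound with DiI-HDL co-incubation, 3 h at 37 °C / Technique: bottom-read cell fluorescence after medium removal, ex 550/em 595 nm / Measure: HDL uptake via cellular fluorescence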
TMEM16A inh – TMEM16A chloride channel inhibitors, primary screen, cell-based, HTS; HEK293 TMEM16A/YFP iodide influx fluorescence, ionomycin; normalized B-score (activity score, 25-100; higher = stronger inhibition) at 10 µM; hit rate 1.2% among 310,000; AID 588511, 2011;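 active = ratio plate-corrected score three or more library SD toward inhibition, starting fluorescence score within five deviations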;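 note: score derived from kinetic fluorescence span divided by baseline fluorescence per well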
Target sequence (Q8BHY3 whole entry, looked up): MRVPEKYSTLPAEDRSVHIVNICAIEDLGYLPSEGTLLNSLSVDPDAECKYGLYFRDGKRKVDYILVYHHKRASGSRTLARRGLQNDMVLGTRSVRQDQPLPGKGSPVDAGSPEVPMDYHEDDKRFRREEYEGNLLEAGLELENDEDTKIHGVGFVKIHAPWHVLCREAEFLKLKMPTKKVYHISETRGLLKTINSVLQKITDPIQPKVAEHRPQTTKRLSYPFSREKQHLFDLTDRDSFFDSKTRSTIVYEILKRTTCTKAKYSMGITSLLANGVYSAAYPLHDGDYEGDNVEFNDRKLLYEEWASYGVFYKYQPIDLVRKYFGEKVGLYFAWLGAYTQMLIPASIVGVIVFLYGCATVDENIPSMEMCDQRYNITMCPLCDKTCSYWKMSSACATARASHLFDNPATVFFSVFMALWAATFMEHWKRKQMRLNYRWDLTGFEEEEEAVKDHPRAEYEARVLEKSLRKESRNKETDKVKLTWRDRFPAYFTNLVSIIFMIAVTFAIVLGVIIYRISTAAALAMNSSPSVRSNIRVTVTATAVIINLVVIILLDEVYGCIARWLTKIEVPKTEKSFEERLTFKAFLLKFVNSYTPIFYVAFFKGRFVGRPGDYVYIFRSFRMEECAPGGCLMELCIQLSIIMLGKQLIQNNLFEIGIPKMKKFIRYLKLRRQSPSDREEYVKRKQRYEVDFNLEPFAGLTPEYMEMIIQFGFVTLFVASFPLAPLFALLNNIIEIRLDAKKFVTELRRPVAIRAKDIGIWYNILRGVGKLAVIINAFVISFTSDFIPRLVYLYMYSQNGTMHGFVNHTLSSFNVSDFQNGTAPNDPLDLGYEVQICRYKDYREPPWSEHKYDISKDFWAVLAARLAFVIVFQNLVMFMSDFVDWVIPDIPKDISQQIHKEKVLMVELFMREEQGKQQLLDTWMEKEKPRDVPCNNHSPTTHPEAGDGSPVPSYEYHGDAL
TMEM16A act – TMEM16A chloride channel activators or potentiators, primary screen, cell-based, HTS. Anoctamin-1 (Mus musculus), Q8BHY3. HEK293 TMEM16A/YFP-H148Q/I152L, iodide quench fluorescence; active compounds read low. B-score at 10 µM. hit rate 0.3% among 340,000. AID 623877, 2012;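 active = fluorescence-ratio B-score plate-corrected deviation score at least 3 library SD below zero, with starting fluorescence score within 5 deviations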;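 note: channel opened by trigger with iodide after compound preincubation; score built on the fluorescence ratio of max minus min over baseline; more negative score means more quench and so TMEM16A activation or potentiation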
TMEM16A reconf – TMEM16A chloride channel inhibitors, confirmation, cell-based, re-confirmation | AID 652189, 2013 | HEK293 TMEM16A/YFP-H148Q, iodide quench fluorescence; ionomycin added to raise cell calcium | hit rate 39% among 2,300 | shares compounds with TMEM16A inh | inhibition, % at 10 µM;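 active = mean duplicate percent inhibition, scaled so buffer wells are 0 and the reference blocker 100, over three buffer SD above buffer mean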
TMEM16A Ca cntr – calcium mobilization in TMEM16A/YFP HEK293 cells, confirmation, counter-screen for TMEM16A inhibitor project | shares compounds with TMEM16A inh | Fluo4 calcium mobilization | calcium response (% of ionomycin), % at 10 µM | hit rate 2% among 2,300;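 active = duplicate-averaged calcium signal over 20% of the ionomycin maximum, relative to buffer baseline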;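 note: each well's signal is peak minus trough fluorescence divided by its pre-addition baseline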
YFP-HEK293 quench – iodide YFP quench changes in parental YFP-HEK293, counter-screen for TMEM16A inhibitor project, cell-based | shares compounds with TMEM16A inh | YFP ratio F(max-min)/F0 at 10 µM | 2,300 tested, under 10 active | ionomycin;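 active = yellow fluorescent protein signal ratio exceeding the buffer control mean by over 5 SD of those controls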;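 note: ratio is mean of duplicate wells from kinetic YFP trace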
ClC-1 inh – ClC-1 chloride channel inhibition, selectivity assay for TMEM16A inhibitor project, cell-based, voltage-dependent ClC-1; shares compounds with TMEM16A inh; CHO ClC-1-YFP, iodide influx fluorescence quench; iodide control reads 0, buffer control 100; ratio percent, % at 10 µM; 2,300 tested, under 10 active; AID 652236, 2013;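 active = duplicate-mean ratio percent above the mean of iodide-only control wells, which defines zero, plus 5 of their SD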;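 note: higher percent means stronger block of ClC-1 iodide influx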
A number is an active result; . = inactive; / = no result shown. Rows were chosen to be rich in hits. Some 3% of all compounds tested hit in one or more screens of this group.

SMILES	Kir21 block	SR-BI DiI inh	DNA FID counter	SR-BI uptake up	TMEM16A inh	TMEM16A act	TMEM16A reconf	TMEM16A Ca cntr	YFP-HEK293 quench	ClC-1 inh
COc1ccc(N2C(=O)C3CCCN3C2c2cccc(Br)c2)cc1 (stereo unspecified)	.	.	.	.	.	.	/	/	/	/
CC(C)C/C=C1\CCc2c([nH]c3ccccc23)C1=O	.	.	.	.	.	.	/	/	/	/
Cc1cc(C(=O)Cn2nnc(-c3ccc(Cl)cc3)n2)c(C)n1CC1CCCO1 (stereo unspecified)	.	.	.	.	25	.	22%	.	.	.
O=C(NNc1nc(-c2ccccc2)cs1)c1ccccc1	.	.	.	.	.	.	/	/	/	/
O=C(COC(=O)c1ccccc1Br)Nc1ccc2[nH]c(=O)[nH]c2c1	.	.	/	.	.	.	/	/	/	/
COc1ccc(NS(=O)(=O)c2ccc3oc(SC(C)C(N)=O)nc3c2)cc1 (stereo unspecified)	.	.	.	.	25	.	.	.	.	.
CC(Oc1ccc(Cl)cc1Cl)c1nc(-c2ccc(NC(=O)c3cccnc3)cc2)no1 (stereo unspecified)	.	.	.	.	25	.	.	.	.	.
Cc1ccsc1C(=O)OCc1csc(-c2ccccc2)n1	.	.	.	.	100	.	16.5%	.	.	.
CN(Cc1cn(C)nc1-c1ccc(Oc2ccccc2)cc1)Cc1cnc2ccccn12	-5.1	/	.	/	25	.	24%	22%	.	.
Cn1c(=O)c2[nH]c(C=Cc3ccc4c(c3)OCO4)nc2n(C)c1=O	/	.	/	.	/	.	/	/	/	/
CCOCCCNC(=S)N1CCN(c2nc(-c3ccc(F)cc3)cs2)CC1	.	.	.	.	100	.	31%	.	.	.
CCc1cc(-c2[nH]ncc2-c2ccc3c(c2)OCO3)c(O)cc1O	.	.	.	.	100	.	51.5%	.	.	.
O=[N+]([O-])c1cccnc1N1CCC(c2cc(-c3ccc(Cl)cc3Cl)n[nH]2)CC1	.	.	.	.	.	.	/	/	/	/
O=C(c1cc2ccccc2o1)N1CCN(c2ncccn2)CC1	/	.	/	.	/	.	/	/	/	/
CC(C)(C)C1=CC(=Nc2ccccc2N)C=C(C(C)(C)C)C1=O	.	.	.	.	.	.	/	/	/	/
CN=c1nc(-c2ccccc2)n(-c2ccccc2)s1	/	.	/	.	25	.	.	.	.	.
Cc1n[nH]c(C)c1CCOc1ccc(C(C)C)cc1	.	.	.	.	25	.	.	.	.	.
COc1cc(/C=C2\CC/C(=C\c3cc(OC)c(O)c(OC)c3)C2=O)cc(OC)c1O	/	.	.	.	.	.	/	/	/	/
CCn1c2ccccc2c2nnc(SCC(=O)Nc3c(C)n(C)n(-c4ccccc4)c3=O)nc21	.	.	.	.	.	.	/	/	/	/
C[C@H](NC(=O)OC(C)(C)C)c1nnc(SCC(=O)c2ccc(Cl)cc2)o1	.	.	.	.	100	.	.	.	.	.
